Compound activity from PubChem BioAssay.
Ab BasE inh – inhibitors of Acinetobacter baumannii siderophore enzyme BasE; purified BasE, fluorescence polarization binding displacement; inhibition, % (concentration not given with the values); 84,000 tested, 0.1% active; in the data active means inhibition above about 25%, passing the limit was not always enough
LANA-nucl inh – LANA-nucleosome interaction inhibition. AID 720717. FITC-LANA1-23 / chicken nucleosome fluorescence polarization; active compounds read low. z-score (no concentration beside the values). 51,000 tested, 0.3% active;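 active means both repeat wells score below -2 in polarization z-score versus plate sample wells, excluding overly bright wells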
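test system = FITC-LANA peptide and chicken nucleosomes | amount = 240 nM purified chicken nucleosomes (480 nM peptide binding sites), final | reagent = 50 nM FITC-LANA1-23 probe | medium = TEN-BT buffer, pH 7.5 | doses = single compound addition by pin transfer, 100 nL per well | timing = 10–45 min, room temperature | detection = fluorescence polarization | repeats = duplicate plates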
A number is an active result; n = inactive; x = not tested or not shown. Most compounds without a hit are left out; they make up all but 0.3% or so of the library.

SMILES	Ab BasE inh	LANA-nucl inh
Cc1ccc2c(c1)c1c(n2C)C(C#N)CCC1 (stereo unspecified)	n	n
Cc1cc(C(F)(F)F)c2c(C)cc(=O)n(C)c2n1	n	x
O=C(CNC(=O)Nc1ccc(Cl)c(Cl)c1)NC1CC1	n	x
O=C(Cc1nncn1-c1ccccc1)c1ccc(O)cc1O	33	x
Cc1ccc(C(=O)COC(=O)c2ccc(-n3cccn3)cc2)s1	n	x
O=C1CCC(C(=O)OCN2C(=O)c3ccccc3C2=O)=NN1	n	x
O=C(Cc1nc2ccccc2s1)c1ccc(O)cc1O	n	x
O=c1c2ccccc2nnn1CSc1nc2ccccc2c(=O)n1CCC1=CCCCC1	n	x
O=C(CSC1=NNC(c2ccccn2)S1)Nc1cccc(Cl)c1 (stereo unspecified)	n	-2.1
CCCCC/C=C\C/C=C\C/C=C\C/C=C\CCCC(=O)OC(CO)CO	n	-2.1
CC(=O)Oc1ccc2c(c1C)CCCC2	n	n
COc1ccc(OCCN2CCN(S(=O)(=O)c3ccc(Cl)s3)CC2)cc1	n	x
Cc1ccc2c(c1)c1c3c(nccn32)CCC1	n	-3.2
CC(C)c1nc2ccc(N)cc2s1	n	n
CCN(CC)C(=O)NCc1ccccn1	n	n
O=C(N/N=C/c1c[nH]c2ccccc12)c1cccc(O)c1	n	n
COCc1cc(C)nc(SCC(=O)c2ccc(O)c(O)c2)c1C#N	37	x
O=C(Nc1ccc2c(c1)CCC2)C1CCCO1 (stereo unspecified)	n	-2.1
COc1ccc(COC(=O)N/C=C/c2ccccc2)cc1	x	n
CC1CCCN(C(=O)COC(=O)c2cc(S(=O)(=O)N3CCCC3)ccc2O)C1 (stereo unspecified)	n	x
CCCCN(c1ccccc1)S(=O)(=O)c1ccc2c(c1)oc(=O)n2CC(=O)OCC	n	n
Cc1cc2nc3c(=O)n(C)c(=O)[nH]c3nc2cc1N=CN(C)C	n	-2.1
CCCCCCn1c(=O)[nH]c2nc3cc(N)c(C)cc3nc2c1=O	n	x
CN1C/C(=N\S(=O)(=O)c2ccccc2)N(C)C1=O	n	n
CCOC(=O)c1c(C)oc2c1C1=NC(CC)CN1C=N2 (stereo unspecified)	n	n
SMILES	Ab BasE inh	LANA-nucl inh
CSC1=N/C(=C\c2ccccc2)C(=O)S1	n	n
CCN(CC)C(=O)Cn1cc(/C=C2\C(=O)NC(=O)N(CC)C2=O)c2ccccc21	n	-2.7
CC(=O)N1CC=C2C(C#N)=C(N)C(C#N)(C#N)C(Cc3ccccc3)C2C1 (stereo unspecified)	n	n
NC(=O)c1ccsc1NC(=O)CSc1ccccc1	n	n
O=C(Nc1ccccc1)O/N=C1\CCc2ccccc21	n	n
Cc1ccc(C)n1-c1ccsc1C(=O)O	n	-3.7
Cc1[nH]c(-c2ccc(F)cc2)cc1C(=O)N1CCCC(C)C1 (stereo unspecified)	n	n
Cc1cc(C(=O)O)ccc1-n1c(C)ccc1C	n	n
Cc1cccc(OCC(N)=O)c1	n	x
Cc1nnc(SCC(=O)NC(=O)C2COc3ccccc3O2)n1Cc1ccccc1 (stereo unspecified)	n	x
CCC1CCCCN1C(=O)c1cc2ncc(Br)cn2n1 (stereo unspecified)	n	n
NC(=O)Cn1cnc2ccccc21	n	n
O=C(c1csc(-c2ccccc2)n1)N(Cc1ccccn1)Cc1ccccn1	x	-2
CCOC(=O)Cn1c2[n+](c3ccccc31)CC(O)CS2 (stereo unspecified)	n	n
CC(C)(C)CC(C)(C)NC(=O)Nc1cccc(Cl)c1	n	-2
O=C1NC2(CCCCC2)Nc2ccccc21	n	n
Nc1ccc(N2CCOCC2)c(N)c1	37	n
C=CCNC(=O)c1ccc2c(c1)NC(=O)C(C)N2 (stereo unspecified)	n	n
CCC1=[N+](CC(=O)c2ccccc2)CCn2cccc21	n	n
CCN1CC=C2C(C1)C(c1ccc(Cl)s1)C(C#N)=C(N)C2(C#N)C#N (stereo unspecified)	n	-5.9
CC1(C)NC(=O)C(C#N)=C(SCc2ccccc2)S1	38	n
N#Cc1ccccc1Cn1cc(C=C2C(=O)NC(=O)NC2=O)c2ccccc21	n	-3.6
C[n+]1cccc2ccc(O)cc21	n	-6.7
Cc1ccc(C(=O)CSc2nc(C)cc(C)c2C#N)cc1	n	n
Cc1cc(C)nc(Nc2n[nH]c(COc3ccc4ccccc4c3)n2)n1	n	n
SMILES	Ab BasE inh	LANA-nucl inh
O=C(O)CC12CC3CC(C1)CC(CC(=O)O)(C3)C2	n	x
CC(C)c1c(Br)c(=O)oc2c3c4c(cc12)CCCN4CCC3	n	x
CC1CCCN(C(=S)NC(=O)C2CC2)C1 (stereo unspecified)	n	x
Cc1ccccc1OCC1=NN2C(=N)/C(=C/c3ccc(N(C)C)cc3)C(=O)N=C2S1	n	-4.8
COc1cccc(N2CCN(C(=O)c3nn(C)c4c3COc3ccccc3-4)CC2)c1	n	-2.3
Cc1ccsc1CNc1ccc2[nH]c(=O)[nH]c2c1	n	n
CCCC1C2CN(Cc3ccccc3)CC=C2C(C#N)=C(N)C1(C#N)C#N (stereo unspecified)	n	-4.6
